This note sets out measurements from ChEMBL document CHEMBL4020800, “The design, synthesis, and anti-inflammatory evaluation of a drug-like library based on the natural product valerenic acid” (Bioorg Med Chem Lett, 2017).

Calls of active or inactive are those of the source. The calls are words filed in the database; no cut-off is given here.

Data set [1] has as its system Keratinocyte. The data set is described as follows: Antiinflammatory activity in primary human […] keratinocytes assessed as inhibition of IL-17A/TNF-alpha induced IL-8 production preincubated for 2 hrs followed by cytokine addition measured after 72 hrs by HTRF assay. Format: functional, cell-based. The method, boiled down:
(§1)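 Primary human keratinocytes were stimulated with IL-17, and the inflammatory response was read as increased IL-8 secretion. Cell viability was measured in the same cells as a secondary readout to separate specific inhibition from cytotoxicity. Betamethasone served as the assay control. Maximal inhibition of IL-8 release or of viability was recorded alongside IC50 where calculated.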
A general note: TR-FRET usually uses a lanthanide donor and a delayed reading to cut background.

For data set [2], the system named is Keratinocyte. The data set is described as follows: Cytotoxicity against primary human […] keratinocytes assessed as inhibition of cell viability preincubated for 2 hrs followed by cytokine addition measured after 72 hrs by PrestoBlue staining based fluorescence assay. The gist of the method:
as §1

Data set [3] can be described thus: Cytotoxicity against primary human […] keratinocytes assessed as inhibition of cell viability at 10 uM preincubated for 2 hrs followed by cytokine addition measured after 72 hrs by PrestoBlue staining based fluorescence assay relative to control. The arrangement: species or system Keratinocyte. As to conditions: read-out: Imax.
The next data set concerns PBMC. The data set is described as follows: Antiinflammatory activity in human PBMC assessed as inhibition of LPS-induced TNF-alpha production after 16 hrs by AlphaLisa assay. Format: functional, cell-based.
Data set [4] deals with Keratinocyte. The data set is described as follows: Antiinflammatory activity in primary human […] keratinocytes assessed as inhibition of IL-17A/TNF-alpha induced IL-8 production at 10 uM preincubated for 2 hrs followed by cytokine addition measured after 72 hrs by HTRF assay relative to control. The format is functional.
Setting [5] is: Homo sapiens, Keratinocyte, read-out: IC50.

The IC50 is the concentration at which inhibition is half-maximal. With `CC1=C2[C@H](/C=C(\C)C(=O)NCCc3ccccn3)CC[C@@H](C)[C@H]2CC1`, the IC50 entry in the data set on Keratinocyte [1] (keratinocyte) and in the data set with Keratinocyte [2] (keratinocyte) was “Not Active” each time. Also, the inhibition at 72 h, 10 µM in data set [3] is 20%. Moreover, in the data set with PBMC, the inhibition result is “inactive”. Further, in the data set with Keratinocyte [4], the Imax is given as 14%.

Take `CC1=C2[C@H](/C=C(\C)C(=O)NCCN3CCOCC3)CC[C@@H](C)[C@H]2CC1`: the IC50 result in the data set on Keratinocyte [1] (keratinocyte) and with Keratinocyte [2] (keratinocyte) was “Not Active” throughout. Moreover, in data set [3], the inhibition at 72 h, 10 µM was determined as 12%. In addition, the inhibition result in the data set with PBMC is “inactive”. Moreover, the Imax in the data set on Keratinocyte [4] worked out at 17%.

For `CC1=C2[C@H](/C=C(\C)C(=O)NCc3ccccc3F)CC[C@@H](C)[C@H]2CC1`, the IC50 in the data set with Keratinocyte [1] (setting [5]) was determined as 2.8 µM; in the data set on Keratinocyte [2] (setting [5]) it was 8.7 µM. Besides, the inhibition at 72 h, 10 µM in data set [3] came out at 72%. Moreover, the inhibition entry in the data set with PBMC is “inactive”. Further, in the data set on Keratinocyte [4], the Imax was found to be 85%.

Turning to `CC1=C2[C@H](/C=C(\C)C(=O)NCc3cccc(F)c3)CC[C@@H](C)[C@H]2CC1`, the half-maximal inhibitory concentration (IC50) was found to be 4.7 µM with Keratinocyte [1] (setting [5]) and 9.6 µM with Keratinocyte [2] (setting [5]). Further, the inhibition at 72 h, 10 µM in data set [3] came out at 67%. Moreover, in the data set with PBMC, the inhibition result is “inactive”. Further, the Imax in the data set with Keratinocyte [4] is recorded as 79%.

`CC1=C2[C@H](/C=C(\C)C(=O)NCCc3ccccc3)CC[C@@H](C)[C@H]2CC1`: the figures for the IC50 in the data set on Keratinocyte [1] (setting [5]) and in the data set with Keratinocyte [2] (keratinocyte) were 7.5 µM and “Not Active”, respectively. Also, in data set [3], the inhibition at 72 h, 10 µM worked out at 11%. In addition, in the data set on PBMC, the inhibition entry is “inactive”. In addition, the Imax in the data set with Keratinocyte [4] amounted to 64%.

For `CC1=C2[C@H](/C=C(\C)C(=O)O)CC[C@@H](C)[C@H]2CC1` [VALERENIC ACID], in the data set on Keratinocyte [2] (keratinocyte), the IC50 entry is “Not Active”. In data set [3], the inhibition at 72 h, 10 µM came out at 15%. In addition, the inhibition entry in the data set with PBMC was “inactive”. Moreover, in the data set with Keratinocyte [4], the Imax is 4%.

For the compound `CC1=C2[C@H](/C=C(\C)C(=O)NCc3ccc(F)cc3)CC[C@@H](C)[C@H]2CC1`, the IC50 in the data set with Keratinocyte [1] (setting [5]) worked out at 4.9 µM; in the data set with Keratinocyte [2] (setting [5]), 9.6 µM. The inhibition at 72 h, 10 µM in data set [3] was determined as 61%. Further, in the data set with PBMC, the inhibition entry was “inactive”. For the same compound, the Imax with Keratinocyte [4] came to 70%.

Consider `CC1=C2[C@H](/C=C(\C)C(=O)NCCC(C)C)CC[C@@H](C)[C@H]2CC1`, for which the IC50 result with Keratinocyte [1] (keratinocyte) and with Keratinocyte [2] (keratinocyte) was “Not Active” each time. Also, the inhibition at 72 h, 10 µM in data set [3] stood at 9%. For the same compound, the inhibition entry with PBMC is “inactive”. In addition, the Imax in the data set with Keratinocyte [4] is on record as 22%.

Consider `CC1=C2[C@H](/C=C(\C)C(=O)NCc3ccccc3)CC[C@@H](C)[C@H]2CC1`, for which the half-inhibitory concentration (IC50) with Keratinocyte [1] (setting [5]) came out at 2.9 µM; with Keratinocyte [2] (setting [5]), 9 µM. In addition, the inhibition at 72 h, 10 µM in data set [3] was 72%. Besides, in the data set on PBMC, the inhibition result was “inactive”. Besides, the Imax with Keratinocyte [4] came to 84%.

On to `CC1=C2[C@H](/C=C(\C)C(=O)NCCc3ccc(F)cc3)CC[C@@H](C)[C@H]2CC1`, for which the IC50 entry in the data set with Keratinocyte [1] (keratinocyte) and in the data set with Keratinocyte [2] (keratinocyte) was “Not Active” throughout. Further, the inhibition at 72 h, 10 µM in data set [3] is 17%. For the same compound, the inhibition result in the data set on PBMC is “inactive”. In the data set with Keratinocyte [4], the Imax is reported as 44%.

`C[C@H]1C[C@H]2[C@@H]3CCC4=CC(=O)C=C[C@]4(C)[C@@]3(F)[C@@H](O)C[C@]2(C)[C@@]1(O)C(=O)CO` [BETAMETHASONE]: the IC50 with Keratinocyte [2] (setting [5]) worked out at 0.3 µM. The Imax in the data set on Keratinocyte [4] is 49%.

In the case of `CC1=C2[C@H](/C=C(\C)C(=O)NCCc3ccc(Br)cc3)CC[C@@H](C)[C@H]2CC1`, the IC50 was 8.3 µM in the data set with Keratinocyte [1] (setting [5]) and “Not Active” in the data set with Keratinocyte [2] (keratinocyte). The inhibition at 72 h, 10 µM in data set [3] came out at 24%. In the data set on PBMC, the inhibition result is “inactive”. Moreover, in the data set with Keratinocyte [4], the Imax was found to be 60%.

`COCCNC(=O)/C(C)=C/[C@@H]1CC[C@@H](C)[C@H]2CCC(C)=C12`: the concentration for half-maximal inhibition (IC50) result in the data set on Keratinocyte [1] (keratinocyte) and with Keratinocyte [2] (keratinocyte) was “Not Active” in each case. For the same compound, in data set [3], the inhibition at 72 h, 10 µM was found to be 7%. The inhibition entry with PBMC is “inactive”. Further, the Imax in the data set with Keratinocyte [4] amounted to 30%.
